Results as given in paper PMC7825275 (Cancer chemotherapy and pharmacology, 2019).

Test system: patients with advanced solid tumors
Assay: Toxicity by grade
Format: in vivo, human
How it was run: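 Adverse events were tabulated descriptively as maximum grade in three groups: the chemotherapy-only lead-in cycle, the first veliparib-containing cycle, and all cycles. CBC and serum chemistry including liver function tests were drawn weekly during cycles 1–2, then at the start of every cycle. Veliparib was oral, twice daily on days 1–7; carboplatin/paclitaxel were IV every 21 days.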

[1] = first cycle including veliparib with carboplatin and paclitaxel, n=73
[2] = veliparib with carboplatin and paclitaxel

## C[C@]1(c2nc3c(C(N)=O)cccc3[nH]2)CCCN1 [veliparib]
[1]
  Fever, Grade 4: 0 number of patients (%)
  Flu like symptoms, Any Grade: 1 (1) number of patients (%)
  Flu like symptoms, Grade 1: 1 (1) number of patients (%)
  Flu like symptoms, Grade 2: 0 number of patients (%)
  Flu like symptoms, Grade 3: 0 number of patients (%)
  Flu like symptoms, Grade 4: 0 number of patients (%)
  Flushing, Any Grade: 2 (3) number of patients (%)
  Flushing, Grade 1: 2 (3) number of patients (%)
  Flushing, Grade 2: 0 number of patients (%)
  Flushing, Grade 3: 0 number of patients (%)
  Flushing, Grade 4: 0 number of patients (%)
  Headache, Any Grade: 3 (4) number of patients (%)
  Headache, Grade 1: 3 (4) number of patients (%)
  Headache, Grade 2: 0 number of patients (%)
  Headache, Grade 3: 0 number of patients (%)
  Headache, Grade 4: 0 number of patients (%)
  Hiccups, Any Grade: 1 (1) number of patients (%)
  Hiccups, Grade 1: 1 (1) number of patients (%)
  Hiccups, Grade 2: 0 number of patients (%)
  Hiccups, Grade 3: 0 number of patients (%)
  Hiccups, Grade 4: 0 number of patients (%)
  Hypoalbuminemia, Any Grade: 3 (4) number of patients (%)
  Hypoalbuminemia, Grade 1: 1 (1) number of patients (%)
  Hypoalbuminemia, Grade 2: 2 (3) number of patients (%)
  Hypoalbuminemia, Grade 3: 0 number of patients (%)
  Hypoalbuminemia, Grade 4: 0 number of patients (%)
  Hypocalcemia, Any Grade: 2 (3) number of patients (%)
  Hypocalcemia, Grade 1: 0 number of patients (%)
  Hypocalcemia, Grade 2: 1 (1) number of patients (%)
  Hypocalcemia, Grade 3: 1 (1) number of patients (%)
  Hypocalcemia, Grade 4: 0 number of patients (%)
  Hypomagnesemia, Any Grade: 1 (1) number of patients (%)
  Hypomagnesemia, Grade 1: 0 number of patients (%)
  Hypomagnesemia, Grade 2: 1 (1) number of patients (%)
  Hypomagnesemia, Grade 3: 0 number of patients (%)
  Hypomagnesemia, Grade 4: 0 number of patients (%)
  Hyponatremia, Any Grade: 5 (7) number of patients (%)
  Hyponatremia, Grade 1: 3 (4) number of patients (%)
  Hyponatremia, Grade 2: 0 number of patients (%)
  Hyponatremia, Grade 3: 1 (1) number of patients (%)
  Hyponatremia, Grade 4: 1 (1) number of patients (%)
  Hypophosphatemia, Any Grade: 1 (1) number of patients (%)
  Hypophosphatemia, Grade 1: 0 number of patients (%)
  Hypophosphatemia, Grade 2: 0 number of patients (%)
  Hypophosphatemia, Grade 3: 1 (1) number of patients (%)
  Hypophosphatemia, Grade 4: 0 number of patients (%)
  Insomnia, Any Grade: 1 (1) number of patients (%)
  Insomnia, Grade 1: 1 (1) number of patients (%)
  Insomnia, Grade 2: 0 number of patients (%)
  Insomnia, Grade 3: 0 number of patients (%)
  Insomnia, Grade 4: 0 number of patients (%)
  Lymphocyte count decreased, Any Grade: 14 (19) number of patients (%)
  Lymphocyte count decreased, Grade 1: 2 (3) number of patients (%)
  Lymphocyte count decreased, Grade 2: 8 (11) number of patients (%)
  Lymphocyte count decreased, Grade 3: 3 (4) number of patients (%)
  Lymphocyte count decreased, Grade 4: 1 (1) number of patients (%)
  Mucositis oropharyngeal, Any Grade: 3 (4) number of patients (%)
  Mucositis oropharyngeal, Grade 1: 3 (4) number of patients (%)
  Mucositis oropharyngeal, Grade 2: 0 number of patients (%)
  Mucositis oropharyngeal, Grade 3: 0 number of patients (%)
  Mucositis oropharyngeal, Grade 4: 0 number of patients (%)
  Muscle weakness, Grade 1: 1(1) number of patients (%)
  Muscle weakness, Grade 2: 1 (1) number of patients (%)
  Muscle weakness, Grade 3: 0 number of patients (%)
  Muscle weakness, Grade 4: 0 number of patients (%)
  Myalgia, Any Grade: 8 (11) number of patients (%)
  Myalgia, Grade 1: 6 (8) number of patients (%)
  Myalgia, Grade 2: 2 (3) number of patients (%)
  Myalgia, Grade 3: 0 number of patients (%)
  Myalgia, Grade 4: 0 number of patients (%)
  Nausea, Any Grade: 28 (38) number of patients (%)
  Nausea, Grade 1: 22 (30) number of patients (%)
  Nausea, Grade 2: 5 (7) number of patients (%)
  Nausea, Grade 3: 1 (1) number of patients (%)
  Nausea, Grade 4: 0 number of patients (%)
  Neutrophil count decreased, Any Grade: 42 (57) number of patients (%)
  Neutrophil count decreased, Grade 1: 1 (1) number of patients (%)
  Neutrophil count decreased, Grade 2: 4 (5) number of patients (%)
  Neutrophil count decreased, Grade 3: 14 (19) number of patients (%)
  Neutrophil count decreased, Grade 4: 23 (31) number of patients (%)
  Non-cardiac chest pain, Any Grade: 1 (1) number of patients (%)
  Non-cardiac chest pain, Grade 1: 1 (1) number of patients (%)
  Non-cardiac chest pain, Grade 2: 0 number of patients (%)
  Non-cardiac chest pain, Grade 3: 0 number of patients (%)
  Non-cardiac chest pain, Grade 4: 0 number of patients (%)
  Paresthesia, Any Grade: 1 (1) number of patients (%)
  Paresthesia, Grade 1: 1 (1) number of patients (%)
  Paresthesia, Grade 2: 0 number of patients (%)
  Paresthesia, Grade 3: 0 number of patients (%)
  Paresthesia, Grade 4: 0 number of patients (%)
  Peripheral sensory neuropathy, Any Grade: 7 (10) number of patients (%)
  Peripheral sensory neuropathy, Grade 1: 7 (10) number of patients (%)
  Peripheral sensory neuropathy, Grade 2: 0 number of patients (%)
  Peripheral sensory neuropathy, Grade 3: 0 number of patients (%)
  Peripheral sensory neuropathy, Grade 4: 0 number of patients (%)
  Platelet count decreased, Any Grade: 13 (18) number of patients (%)
  Platelet count decreased, Grade 1: 7 (10) number of patients (%)
  Platelet count decreased, Grade 2: 2 (3) number of patients (%)
  Platelet count decreased, Grade 3: 4 (5) number of patients (%)
  Platelet count decreased, Grade 4: 0 number of patients (%)
  Presyncope, Any Grade: 1 (1) number of patients (%)
  Presyncope, Grade 1: 0 number of patients (%)
  Presyncope, Grade 2: 0 number of patients (%)
  Presyncope, Grade 3: 1 (1) number of patients (%)
  Presyncope, Grade 4: 0 number of patients (%)
  Pruritus, Any Grade: 3 (4) number of patients (%)
  Pruritus, Grade 1: 3 (4) number of patients (%)
  Pruritus, Grade 2: 0 number of patients (%)
  Pruritus, Grade 3: 0 number of patients (%)
  Pruritus, Grade 4: 0 number of patients (%)
  Purpura, Any Grade: 1 (1) number of patients (%)
  Purpura, Grade 1: 1 (1) number of patients (%)
  Purpura, Grade 2: 0 number of patients (%)
  Purpura, Grade 3: 0 number of patients (%)
  Purpura, Grade 4: 0 number of patients (%)
  Rash maculopapular, Any Grade: 2 (3) number of patients (%)
  Rash maculopapular, Grade 1: 2 (3) number of patients (%)
  Rash maculopapular, Grade 2: 0 number of patients (%)
  Rash maculopapular, Grade 3: 0 number of patients (%)
  Rash maculopapular, Grade 4: 0 number of patients (%)
  Sepsis, Any Grade: 2 (3) number of patients (%)
  Sepsis, Grade 1: 0 number of patients (%)
  Sepsis, Grade 2: 0 number of patients (%)
  Sepsis, Grade 3: 0 number of patients (%)
  Sepsis, Grade 4: 2 (3) number of patients (%)
  Sinus disorder, Any Grade: 1 (1) number of patients (%)
  Sinus disorder, Grade 1: 1 (1) number of patients (%)
  Sinus disorder, Grade 2: 0 number of patients (%)
  Sinus disorder, Grade 3: 0 number of patients (%)
  Sinus disorder, Grade 4: 0 number of patients (%)
  Tremor, Any Grade: 1 (1) number of patients (%)
  Tremor, Grade 1: 1 (1) number of patients (%)
  Tremor, Grade 2: 0 number of patients (%)
  Tremor, Grade 3: 0 number of patients (%)
  Tremor, Grade 4: 0 number of patients (%)
  Upper respiratory infection, Any Grade: 1 (1) number of patients (%)
  Upper respiratory infection, Grade 1: 0 number of patients (%)
  Upper respiratory infection, Grade 2: 1 (1) number of patients (%)
  Upper respiratory infection, Grade 3: 0 number of patients (%)
  Upper respiratory infection, Grade 4: 0 number of patients (%)
  Vomiting, Any Grade: 9 (12) number of patients (%)
  Vomiting, Grade 1: 7 (10) number of patients (%)
  Vomiting, Grade 2: 2 (3) number of patients (%)
  Vomiting, Grade 3: 0 number of patients (%)
  Vomiting, Grade 4: 0 number of patients (%)
  Weight loss, Any Grade: 2 (3) number of patients (%)
  Weight loss, Grade 1: 2 (3) number of patients (%)
  Weight loss, Grade 2: 0 number of patients (%)
  Weight loss, Grade 3: 0 number of patients (%)
  Weight loss, Grade 4: 0 number of patients (%)
  White blood cell decreased, Any Grade: 40 (55) number of patients (%)
  White blood cell decreased, Grade 1: 6 (8) number of patients (%)
  White blood cell decreased, Grade 2: 14 (19) number of patients (%)
  White blood cell decreased, Grade 3: 17 (23) number of patients (%)
  White blood cell decreased, Grade 4: 3 (4) number of patients (%)
Total across the dose levels
  Febrile neutropenia or grade 3-4 neutropenia lasting more than 7 days: 7 patients
[2]
  neutropenia highest grade 3, DLT assessment period: 19%
  neutropenia highest grade 4, DLT assessment period: 31%
  neutropenia, frequency during the DLT assessment period: 57%
